# Data reported in ChEMBL document CHEMBL4312015, “Design, synthesis and 3D-QSAR analysis of novel thiopyranopyrimidine derivatives as potential antitumor agents inhibiting A549 and Hela cancer cells” (Eur J Med Chem, 2020).
# The source made the active and inactive calls. No cut-off for these calls is given here.
# Tests used:
# NCI-H1975 [1] = test: Antiproliferative activity against human NCI-H1975 cells harboring EGFR T790M/L858R double mutant assessed as inhibition of cell growth after 72 hrs by MTT assay; format: functional, cell-based; details: NCI-H1975, 72 h
# Method in brief: (§1)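 Cell lines from the Chinese Academy of Sciences cell collection, grown in 96-well plates with a range of compound concentrations for 72 h. Viability read by MTT, with AZD9291 as positive control. IC50 values are averages of three determinations per the methods section; table footnotes state an average of two separate determinations.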
# [2] = molecular target: T1, Epidermal growth factor receptor (Homo sapiens, UniProt P00533); test: Inhibition of wildtype EGFR (unknown origin) using biotin as substrate in presence of ATP by mobility shift assay based ELISA
# A549 [3] = test: Induction of apoptosis in human A549 cells assessed as necrotic cells at 0.057 uM after 24 hrs by AnnexinV-FITC/propidium iodide staining based FACSCalibur flow cytometry analysis (reference value: 0.33 %); format: functional
# A549 [4] = test: Cell cycle arrest in human A549 cells assessed as accumulation at G2/M phase at 0.057 uM after 24 hrs by propidium iodide staining based FACSCalibur flow cytometry analysis (reference value: 3.45 %); format: functional
# Method in brief: (§2)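 A549 cells seeded in 6-well plates for 24 h, then treated for 24 h; vehicle was 0.1% DMSO. Cells were harvested as single-cell suspensions, fixed in 70% ice-cold ethanol for 12 h, and stained with propidium iodide. DNA content was measured by flow cytometry. AZD9291 at 0.462 uM was included as reference.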
# A549 [5] = test: Cell cycle arrest in human A549 cells assessed as accumulation at S phase at 0.057 uM after 24 hrs by propidium iodide staining based FACSCalibur flow cytometry analysis (reference value: 22.24 %); format: functional; method in brief: as §2
# NCI-H1975 [6] = test: Antiproliferative activity human NCI-H1975 cells harboring EGFR T790M/L858R double mutant assessed as inhibition of cell growth at 10 uM after 72 hrs by MTT assay relative to control; format: functional; details: NCI-H1975, 72 h
# Method in brief: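 H1975 cells exposed to compound at a single 10 uM concentration. Growth inhibition rate read by MTT after 72 h in 96-well plates, with AZD9291 as positive control. Values are an average of two separate determinations.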
# HeLa [7] = test: Antiproliferative activity against human HeLa cells assessed as inhibition of cell growth after 72 hrs by MTT assay; format: functional, cell-based; method in brief: as §1
# A549 [8] = test: Antiproliferative activity against human A549 cells assessed as inhibition of cell growth after 72 hrs by MTT assay; format: functional, cell-based; details: A549, 72 h; method in brief: as §1
# HeLa [9] = test: Inhibition of EFGR protein expression in human HeLa cells after 24 hrs by Western blot analysis; format: functional, cell-based
# Method in brief: (§3)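 HeLa cells treated for 24 h with graded compound concentrations, with AZD9291 as positive control. Whole-cell lysates were made in RIPA buffer and protein measured by BCA. Equal protein was run on 10% SDS-PAGE, transferred to PVDF on ice, and probed for EGFR, p-EGFR and GAPDH.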
# A549 [10] = test: Cell cycle arrest in human A549 cells assessed as accumulation at G0/G1 phase at 0.057 uM after 24 hrs by propidium iodide staining based FACSCalibur flow cytometry analysis (reference value: 74.31 %); format: functional; method in brief: as §2
# A549 [11] = test: Induction of apoptosis in human A549 cells assessed as viable cells at 0.057 uM after 24 hrs by AnnexinV-FITC/propidium iodide staining based FACSCalibur flow cytometry analysis (reference value: 94.42 %); format: functional; details: A549, 24 h, read-out: Activity
# [12] = molecular target: Epidermal growth factor receptor (Homo sapiens, UniProt P00533, L858R/T790M); test: Inhibition of EGFR T790M/L858R double mutant (unknown origin) using biotin as substrate in presence of ATP by mobility shift assay based ELISA
# A549 [13] = test: Induction of apoptosis in human A549 cells assessed as late apoptotic cells at 0.057 uM after 24 hrs by AnnexinV-FITC/propidium iodide staining based FACSCalibur flow cytometry analysis (reference value: 1.74 %); format: functional
# A549 [14] = test: Induction of apoptosis in human A549 cells assessed as early apoptotic cells at 0.057 uM after 24 hrs by AnnexinV-FITC/propidium iodide staining based FACSCalibur flow cytometry analysis (reference value: 3.51 %); format: functional
# Homo sapiens = organism: Homo sapiens; test: Selectivity ratio of IC50 for wildtype EGFR (unknown origin) to IC50 for EGFR T790M/L858R double mutant (unknown origin) by mobility shift assay based ELISA
# [15] = molecular target: T1, Epidermal growth factor receptor; test: Inhibition of EFGR phosphorylation in human HeLa cells at 0.1 to 10 uM after 24 hrs by Western blot analysis; format: cell-based; method in brief: as §3
# T1 sequence (P00533 whole entry): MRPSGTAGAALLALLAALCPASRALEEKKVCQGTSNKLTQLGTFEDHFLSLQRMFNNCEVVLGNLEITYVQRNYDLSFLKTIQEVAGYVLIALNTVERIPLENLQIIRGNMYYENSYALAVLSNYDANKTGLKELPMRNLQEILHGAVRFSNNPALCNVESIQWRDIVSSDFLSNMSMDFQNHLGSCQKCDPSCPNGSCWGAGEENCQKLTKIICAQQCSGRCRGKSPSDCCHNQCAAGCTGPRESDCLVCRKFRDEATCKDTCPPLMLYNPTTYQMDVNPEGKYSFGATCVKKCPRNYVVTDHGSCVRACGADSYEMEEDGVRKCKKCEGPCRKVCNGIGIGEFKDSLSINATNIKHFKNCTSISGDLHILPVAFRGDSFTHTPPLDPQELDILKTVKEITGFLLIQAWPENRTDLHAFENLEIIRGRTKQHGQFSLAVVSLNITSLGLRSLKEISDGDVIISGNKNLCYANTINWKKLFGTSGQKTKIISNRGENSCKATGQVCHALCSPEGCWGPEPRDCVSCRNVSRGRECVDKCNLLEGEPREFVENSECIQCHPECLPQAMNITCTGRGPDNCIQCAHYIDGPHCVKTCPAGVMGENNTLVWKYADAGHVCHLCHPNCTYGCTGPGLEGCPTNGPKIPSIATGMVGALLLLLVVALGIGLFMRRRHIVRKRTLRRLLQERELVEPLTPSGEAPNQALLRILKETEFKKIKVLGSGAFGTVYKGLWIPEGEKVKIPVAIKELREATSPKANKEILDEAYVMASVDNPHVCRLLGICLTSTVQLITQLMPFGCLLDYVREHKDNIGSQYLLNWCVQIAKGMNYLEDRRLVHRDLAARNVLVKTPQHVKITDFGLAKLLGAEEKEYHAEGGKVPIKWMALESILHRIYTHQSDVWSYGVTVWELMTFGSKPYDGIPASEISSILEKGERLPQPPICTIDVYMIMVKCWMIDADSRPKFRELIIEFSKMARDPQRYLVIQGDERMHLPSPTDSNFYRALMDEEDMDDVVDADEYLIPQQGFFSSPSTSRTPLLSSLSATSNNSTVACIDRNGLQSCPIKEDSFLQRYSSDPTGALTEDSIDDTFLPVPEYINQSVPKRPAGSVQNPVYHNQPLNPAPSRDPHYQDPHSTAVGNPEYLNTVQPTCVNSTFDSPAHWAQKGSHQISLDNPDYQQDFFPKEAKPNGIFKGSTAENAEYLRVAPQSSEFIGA
# Epidermal growth factor receptor (Homo sapiens, UniProt P00533, L858R/T790M), sequence (P00533 25-1210 T790M/L858R limits assumed): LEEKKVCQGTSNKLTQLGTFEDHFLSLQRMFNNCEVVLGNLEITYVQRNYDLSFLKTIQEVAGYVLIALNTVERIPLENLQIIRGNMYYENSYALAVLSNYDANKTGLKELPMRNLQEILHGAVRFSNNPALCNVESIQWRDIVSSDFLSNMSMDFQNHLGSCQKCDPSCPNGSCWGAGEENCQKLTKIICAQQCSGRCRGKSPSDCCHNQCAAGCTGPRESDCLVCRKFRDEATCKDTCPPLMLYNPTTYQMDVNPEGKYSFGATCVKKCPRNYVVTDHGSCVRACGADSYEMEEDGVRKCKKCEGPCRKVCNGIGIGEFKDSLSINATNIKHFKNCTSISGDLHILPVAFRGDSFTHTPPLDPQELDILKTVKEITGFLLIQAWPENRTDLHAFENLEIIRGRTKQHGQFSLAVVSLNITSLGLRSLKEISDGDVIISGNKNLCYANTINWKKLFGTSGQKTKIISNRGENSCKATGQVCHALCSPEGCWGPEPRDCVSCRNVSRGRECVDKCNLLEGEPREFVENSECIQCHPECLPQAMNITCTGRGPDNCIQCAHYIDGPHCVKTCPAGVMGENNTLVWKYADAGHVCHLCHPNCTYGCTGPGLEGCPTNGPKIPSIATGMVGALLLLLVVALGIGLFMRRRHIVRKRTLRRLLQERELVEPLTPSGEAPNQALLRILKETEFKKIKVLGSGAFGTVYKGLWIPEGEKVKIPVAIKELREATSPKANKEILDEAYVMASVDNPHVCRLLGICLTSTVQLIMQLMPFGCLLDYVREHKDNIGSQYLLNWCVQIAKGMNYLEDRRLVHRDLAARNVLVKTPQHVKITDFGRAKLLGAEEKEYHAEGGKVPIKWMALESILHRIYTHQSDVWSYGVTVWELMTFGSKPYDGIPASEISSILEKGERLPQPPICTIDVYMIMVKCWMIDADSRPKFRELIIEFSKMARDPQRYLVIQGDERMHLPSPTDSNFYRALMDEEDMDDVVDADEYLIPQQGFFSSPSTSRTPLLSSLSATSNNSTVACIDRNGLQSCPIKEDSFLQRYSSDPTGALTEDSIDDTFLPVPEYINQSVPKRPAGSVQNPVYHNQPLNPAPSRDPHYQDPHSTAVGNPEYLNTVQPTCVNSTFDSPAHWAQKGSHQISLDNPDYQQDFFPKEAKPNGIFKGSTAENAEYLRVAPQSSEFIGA
smiles,measurement,setting,value
CCC/C=C\C(=O)Nc1cc(Nc2nc3c(c(-c4cn(C)c5ccccc45)n2)CS(=O)(=O)CC3)c(OC)cc1N(C)CCN(C)C,IC50,NCI-H1975 [1],916 nM
same,IC50,[2],> 2000 nM
same,Activity,A549 [3],0.08%
same,Activity,A549 [4],10.63%
same,Activity,A549 [5],20.2%
same,inhibition at 10 µM,NCI-H1975 [6],99.5%
same,IC50,HeLa [7]; read-out: IC50,104 nM
same,IC50,HeLa [7]; read-out: pIC50 (converted),104 nM
same,IC50,A549 [8],57 nM
same,inhibition,HeLa [9],Dose-dependent effect
same,Activity,A549 [10],69.17%
same,viability at 0.057 µM,A549 [11],88.1%
same,IC50,[12],16 nM
same,Activity,A549 [13],5.92%
same,Activity,A549 [14],5.87%
same,Ratio IC50,Homo sapiens,> 125
same,inhibition,[15],inactive
